CHRM4 PAM: potentiates acetylcholine response at human M4 receptor. P08173. AID 624126. 360,000 compounds, 0.4% hits. activation, % at 3 µM. CHO-K1 hM4/Gqi5, Fluo-8 calcium fluorescence, ACh EC20; 0% = ACh EC20, 100% = maximal ACh;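 active means activation above its plate's cutoff, the mean activation of sample wells plus 3 SD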
Target sequence (P08173 whole entry, looked up): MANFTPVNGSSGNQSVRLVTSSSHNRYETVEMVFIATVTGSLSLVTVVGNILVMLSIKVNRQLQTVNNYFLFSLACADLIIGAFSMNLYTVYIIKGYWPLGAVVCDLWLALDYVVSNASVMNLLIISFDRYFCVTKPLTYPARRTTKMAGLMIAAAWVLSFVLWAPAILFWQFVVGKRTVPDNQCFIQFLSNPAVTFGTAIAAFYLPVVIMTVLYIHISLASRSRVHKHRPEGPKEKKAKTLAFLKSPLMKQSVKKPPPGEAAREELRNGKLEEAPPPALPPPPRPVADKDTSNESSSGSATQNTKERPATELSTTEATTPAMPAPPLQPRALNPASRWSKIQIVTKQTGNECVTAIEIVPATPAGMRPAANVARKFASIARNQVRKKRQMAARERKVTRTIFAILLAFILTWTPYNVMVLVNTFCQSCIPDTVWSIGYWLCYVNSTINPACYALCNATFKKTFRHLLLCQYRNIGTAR
TAAR1 antag: antagonists of human TAAR1 | inhibition, % at 3 µM | CHO RD-HGA16 TAAR1, Fluo-8 calcium fluorescence, antagonist | 360,000 compounds, 1.5% hits | Q96RJ0;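 active means inhibition above a per-plate cutoff, the mean inhibition of test compounds on that plate plus 3 SD, cut at about 49% in these data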;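 further: 0% = DMSO plus EC80 beta-PEA response and 100% = DMSO alone without agonist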
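Test system – hTAAR1-expressing CHO RD-HGA16 cells, Gα16-coupled · Reagent – β-PEA at EC80 concentration, post-compound challenge · Compound dosing – 3 µM, single point · Timing – 140 s kinetic read after compound, 140 s after agonist · Detection – Fluo-8 intracellular calcium dye fluorescence, real-time kinetic reads · Control set – DMSO and EC80 PEA controls · Repeats – n of 1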
CHRM4 agonist: CHRM4 agonism in calcium assay | CHO-K1 hM4/Gqi5, Fluo-8 calcium fluorescence; vehicle 0%, full acetylcholine response 100% | activation, % at 3 µM | 360,000 compounds, 0.14% hits;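 active means activation above the run mean over all test wells plus 3 SD, cut at about 32% in these data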;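 further: peak over basal fluorescence ratio per well then scaled between controls; 0% = DMSO wells and 100% = acetylcholine at EC100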
TAAR1 ag: human TAAR1 agonism | CHO RD-HGA16 TAAR1, Fluo-8 calcium fluorescence; vehicle wells 0%, saturating PEA agonist 100% | Q96RJ0 | activation, % at 3 µM | 360,000 compounds, 0.99% hits;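 active means activation above the mean activation of all test compounds in the run plus 3 SD, cut at about 38% in these data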
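Assay system – CHO-derived RD-HGA16 cells with stable Gα16 and human TAAR1 · Compound dosing – one-point dosing at 3 µM (nominal) · Incubation – 17-24 h seeding, 75 min 37 °C dye, 30 min RT · Measured by – kinetic Fluo-8 calcium fluorescence · Control set – DMSO vehicle as 0%, PEA at EC100 as 100% · Repeats – single well for each compound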
M4 antag: blocks acetylcholine activation of human M4 receptor | inhibition, % at 3 µM | 360,000 compounds, 0.73% hits | CHO-hM4 cells, ACh EC80, Fluo-8 calcium fluorescence;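 active means inhibition above its plate's cutoff, the mean inhibition of sample wells plus 3 SD, cut at about 27% in these data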;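 further: 0% = acetylcholine EC80 with DMSO and 100% = DMSO without agonist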
TAAR1 ag conf: human TAAR1 agonism, confirmed | 2,400 compounds, 82% hits | shares compounds with TAAR1 ag | CHO RD-HGA16 TAAR1, Fluo-8 calcium fluorescence; scaled: DMSO 0%, maximal phenethylamine 100% | activation, % at 3 µM | AID 651783;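 active means activation above a cutoff set at the run's mean compound activation plus 3 SD, cut at about 39% in these data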
Ga16 ag counter: nonselective agonist in parental cells, TAAR1 agonist counter-screen; shares compounds with TAAR1 ag; CHO-Ga16 parental, Fluo-8 calcium fluorescence; normalized to maximal ATP response, DMSO zero; activation, % at 3 µM; 2,400 compounds, 50% hits;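 active means activation above the run cutoff, the mean activation over all tested wells plus 3 SD, cut at about 12% in these data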;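 further: 0% = DMSO wells and 100% = maximal ATP response on the peak over basal ratio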
TAAR1 desens: human TAAR1 agonist that also desensitizes the receptor. shares compounds with TAAR1 ag. CHO RD-HGA16 hTAAR1, Fluo-8 calcium, beta-PEA response inhibition. 2,400 compounds, 46% hits. inhibition, % at 3 µM. AID 651951;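 active means inhibition above the run cutoff, the mean inhibition of all test compounds plus 3 SD, cut at about 49% in these data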;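 further: beta-PEA stimulus applied at its EC80; loss of beta-PEA calcium signal after compound pretreatment read as receptor desensitization; 0% = DMSO with beta-PEA at EC80 and 100% = DMSO alone without agonist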
Ga16 antag count: nonselective Ga16 antagonist in TAAR1 agonist counter-screen; 2,400 compounds, 39% hits; CHO-Ga16 ATP-induced calcium, Fluo-8 fluorescence; shares compounds with TAAR1 ag; inhibition, % at 3 µM;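 active means inhibition above the plate's mean compound inhibition plus 3 SD, computed per plate, cut at about 22% in these data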;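 further: 0% = EC80 ATP with DMSO and 100% = DMSO wells without ATP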
* = called active by the depositor; nt = not tested or not shown. Rows were chosen to be rich in hits. Some 3% of all compounds tested hit in one or more screens of this group.

SMILES	CHRM4 PAM	TAAR1 antag	CHRM4 agonist	TAAR1 ag	M4 antag	TAAR1 ag conf	Ga16 ag counter	TAAR1 desens	Ga16 antag count
CN1CCN(C(c2ccc(C(F)(F)F)cc2)c2ccc3cccnc3c2O)CC1 (stereo unspecified)	nt	10.3	nt	101.8*	nt	128.7*	94.3*	63.0*	19.3
Cc1ccc(S(=O)(=O)N2CC3=C(c4ccccc4)CC4(C)C(=O)C(C)(C)CC4=C3C2)cc1 (stereo unspecified)	nt	-0.4	nt	-1.1	nt	nt	nt	nt	nt
Cc1ccccc1C(=O)N1CCC[C@@H]1C(=O)N1CCC[C@H]1C(=O)NCc1ccncc1	-3.1	-17.2	0.1	0.2	9.1	nt	nt	nt	nt
CCN(CC)C(=O)c1cccc(-c2csc(C(C)(O)c3ccccc3)n2)c1 (stereo unspecified)	-10.6	29.6	17.6	9.0	3.1	nt	nt	nt	nt
COCc1cc(C)nc(N2CCNCC2)c1C#N	4.9	7.8	1.2	52.7*	6.8	56.6*	0.1	22.5	3.0
CN1C(=O)/C(=C\c2ccc(N(C)C)cc2)OC1=S	-10.8	62.3*	29.5	100.2*	4.0	87.1*	115.8*	58.1*	67.9*
O=S1(=O)CC(N2CCN(c3ccccn3)CC2)CN1Cc1ccccc1 (stereo unspecified)	-3.4	-18.2	2.4	2.8	-3.1	nt	nt	nt	nt
Cc1cc(N=O)no1	nt	-5.7	nt	0.1	nt	nt	nt	nt	nt
CCCCc1c(-c2ccccc2OC)ncn1CCc1ccccc1Cl	-9.3	89.1*	15.7	64.2*	4.8	74.4*	11.1	75.3*	35.7*
CNc1nc(N)c([N+](=O)[O-])c(Nc2ccccc2OC)n1	5.8	-8.4	1.5	56.0*	-14.4	79.6*	13.2*	20.7	4.0
COC(=O)c1cc2c(c3c4cc(C)ccc4n(S(=O)(=O)c4ccc(C)cc4)c13)C(=O)N(Cc1ccc(N(C)C)cc1)C2	nt	-4.3	nt	-1.7	nt	nt	nt	nt	nt
COC(=O)[C@]12C[C@H](CC(=O)NCCC(C)C)C(=O)N(CCC3=CCCCC3)C1=C[C@H](COCc1ccccc1)O[C@@H]2C	nt	-16.0	nt	0.0	nt	nt	nt	nt	nt
COc1ccccc1C(=O)N1CCC2CCNC2C1 (stereo unspecified)	nt	-5.2	nt	1.1	nt	nt	nt	nt	nt
CCSC1=NSC2=NC(=O)/C(=C\c3coc4ccccc4c3=O)C(=N)N12	-22.0	107.8*	63.3*	252.2*	38.0*	204.4*	278.9*	102.9*	99.2*
Nc1nonc1-n1nnc(C(=O)N/N=C/c2ccc3c(c2)OCO3)c1-c1ccccc1	-5.0	6.9	7.1	75.2*	-2.3	44.6*	26.3*	15.9	10.8
CC(C)CC1=NN2C(=N)/C(=C\c3coc4ccccc4c3=O)C(=O)N=C2S1	-23.4	104.2*	62.8*	354.7*	8.9	148.9*	131.0*	82.0*	80.0*
CCCCNC(=S)N(CCCO)Cc1cc2cc3c(cc2[nH]c1=O)OCO3	13.0	-13.7	0.6	0.9	-5.5	nt	nt	nt	nt
COCc1[nH]nc2c1C(c1ccc(C)cc1)N(c1ccc(OC)cc1)C2=O (stereo unspecified)	nt	-6.0	nt	0.1	nt	nt	nt	nt	nt
CCOc1cccc(C(=O)Nc2cccc(-c3nnc(-c4ccccc4)o3)c2)c1	1.2	21.1	0.5	9.9	-0.7	nt	nt	nt	nt
O=C(NCc1ccc2c(c1)OCO2)c1ccc2c(c1)N(Cc1c(F)cccc1Cl)C(=O)CS2	-13.6	-8.6	0.4	12.2	16.6	nt	nt	nt	nt

Bioassay records from PubChem BioAssay.
